From ChEMBL document CHEMBL4138147, “Discovery of a fluorescent probe with HDAC6 selective inhibition” (Eur J Med Chem, 2017)
Active and inactive are the calls of the source. The calls are words filed in the database; no cut-off is given here.

Legend:
[1] = target: T1, Protein deacetylase HDAC6 (Homo sapiens, UniProt Q9UBN7); test: Inhibition of human recombinant full-length HDAC6 expressed in baculovirus infected Sf9 cells using Boc-Lys(acetyl)-AMC as substrate after 30 mins by fluorescence assay
T1 sequence (Q9UBN7 whole entry): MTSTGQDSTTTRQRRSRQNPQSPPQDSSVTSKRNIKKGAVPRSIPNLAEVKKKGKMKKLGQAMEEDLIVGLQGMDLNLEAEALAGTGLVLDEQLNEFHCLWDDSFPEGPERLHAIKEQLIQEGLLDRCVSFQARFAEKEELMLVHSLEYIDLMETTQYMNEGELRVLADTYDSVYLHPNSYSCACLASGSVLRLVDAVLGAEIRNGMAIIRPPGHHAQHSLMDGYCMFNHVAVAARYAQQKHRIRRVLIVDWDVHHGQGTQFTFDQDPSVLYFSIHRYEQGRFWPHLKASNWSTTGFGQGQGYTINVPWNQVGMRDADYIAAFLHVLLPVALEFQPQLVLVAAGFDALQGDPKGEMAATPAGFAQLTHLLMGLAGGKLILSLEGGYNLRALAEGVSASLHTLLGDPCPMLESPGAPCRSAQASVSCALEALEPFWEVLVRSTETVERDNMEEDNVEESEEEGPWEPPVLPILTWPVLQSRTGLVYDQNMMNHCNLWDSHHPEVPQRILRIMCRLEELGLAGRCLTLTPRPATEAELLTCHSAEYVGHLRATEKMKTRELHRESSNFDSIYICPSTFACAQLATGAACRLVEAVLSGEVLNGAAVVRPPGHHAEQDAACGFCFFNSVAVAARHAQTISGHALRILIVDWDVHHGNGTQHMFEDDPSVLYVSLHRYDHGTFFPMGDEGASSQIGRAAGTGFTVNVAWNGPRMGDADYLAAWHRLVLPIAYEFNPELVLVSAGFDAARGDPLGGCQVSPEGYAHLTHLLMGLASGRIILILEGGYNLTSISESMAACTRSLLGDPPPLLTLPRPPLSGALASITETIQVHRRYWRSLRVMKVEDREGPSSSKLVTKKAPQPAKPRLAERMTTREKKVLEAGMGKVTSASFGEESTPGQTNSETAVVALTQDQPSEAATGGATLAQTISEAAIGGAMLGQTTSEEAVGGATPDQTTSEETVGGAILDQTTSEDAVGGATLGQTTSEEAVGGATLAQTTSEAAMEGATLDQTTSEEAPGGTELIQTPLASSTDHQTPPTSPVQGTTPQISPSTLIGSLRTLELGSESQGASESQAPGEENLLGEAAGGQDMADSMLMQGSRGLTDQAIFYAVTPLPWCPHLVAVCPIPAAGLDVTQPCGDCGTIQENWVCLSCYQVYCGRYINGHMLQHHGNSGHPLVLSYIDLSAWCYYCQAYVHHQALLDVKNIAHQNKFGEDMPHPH

[2] = Drug uptake in human A549 cells assessed as intracellular distribution at 2 uM added after 24 hrs pre-treatment with MG132 followed by compound addition measured after 2 hrs by fluorescence staining-based confocal microscopic analysis; format: ADME, cell-based; conditions: a549, 24 h
How it was run: (§1)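 A549 cells (DMEM, 10% FBS, 37 °C, 5% CO2) given DMSO or 5 μM MG132 for 24 h, fixed in 4% formaldehyde/PBS 20 min, then stained with 2 μM compound in PBS for 2 h. For antibody co-staining, cells were permeabilized with 0.1% Triton X-100, BSA-blocked, and probed overnight at 4 °C with anti-HDAC6 or anti-ubiquitin antibody plus Alexa 647 secondary before the compound. Confocal imaging: compound ex 405/em 500–600 nm; antibody ex 633/em 650–750 nm.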

[3] = target: Histone deacetylase 4 (Homo sapiens, UniProt P56524); test: Inhibition of HDAC4 (unknown origin) using Boc-Lys(acetyl)-AMC as substrate after 30 mins by fluorescence assay
How it was run: (§2)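 The HDAC isoform was incubated with substrate and compound (from a 10% DMSO dilution, 5 μL into a 50 μL reaction) at 37 °C for 30 min. The reaction was stopped with developer containing trypsin and TSA.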

[4] = target: T2, Polyamine deacetylase HDAC10 (Homo sapiens, UniProt Q969S8); test: Inhibition of HDAC10 (unknown origin) using Boc-Lys(acetyl)-AMC as substrate after 30 mins by fluorescence assay; how it was run: as §2
T2 sequence (Q969S8 whole entry): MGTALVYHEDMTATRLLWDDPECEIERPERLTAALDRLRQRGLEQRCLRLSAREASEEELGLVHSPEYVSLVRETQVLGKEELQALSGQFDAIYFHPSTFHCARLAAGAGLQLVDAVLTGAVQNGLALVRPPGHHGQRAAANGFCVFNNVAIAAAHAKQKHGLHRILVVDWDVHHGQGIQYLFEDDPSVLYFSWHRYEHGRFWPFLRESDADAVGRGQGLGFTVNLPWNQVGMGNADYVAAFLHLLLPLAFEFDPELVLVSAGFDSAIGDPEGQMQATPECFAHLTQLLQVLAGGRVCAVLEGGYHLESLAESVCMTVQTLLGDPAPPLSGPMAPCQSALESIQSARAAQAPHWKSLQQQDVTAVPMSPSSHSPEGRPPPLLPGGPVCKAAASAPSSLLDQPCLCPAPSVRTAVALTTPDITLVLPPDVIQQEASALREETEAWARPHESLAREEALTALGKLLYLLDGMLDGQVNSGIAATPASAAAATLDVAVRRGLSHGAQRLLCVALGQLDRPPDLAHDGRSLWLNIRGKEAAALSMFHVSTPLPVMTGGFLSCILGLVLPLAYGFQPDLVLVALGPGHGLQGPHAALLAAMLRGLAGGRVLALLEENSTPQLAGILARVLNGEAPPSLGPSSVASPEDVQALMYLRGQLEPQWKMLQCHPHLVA

[5] = target: Histone deacetylase 9 (Homo sapiens, UniProt Q9UKV0); test: Inhibition of HDAC9 (unknown origin) using Boc-Lys(acetyl)-AMC as substrate after 30 mins by fluorescence assay; how it was run: as §2
[6] = target: T3, Histone deacetylase 7 (Homo sapiens, UniProt Q8WUI4); test: Inhibition of HDAC7 (unknown origin) using Boc-Lys(acetyl)-AMC as substrate after 30 mins by fluorescence assay
T3 sequence (Q8WUI4 whole entry): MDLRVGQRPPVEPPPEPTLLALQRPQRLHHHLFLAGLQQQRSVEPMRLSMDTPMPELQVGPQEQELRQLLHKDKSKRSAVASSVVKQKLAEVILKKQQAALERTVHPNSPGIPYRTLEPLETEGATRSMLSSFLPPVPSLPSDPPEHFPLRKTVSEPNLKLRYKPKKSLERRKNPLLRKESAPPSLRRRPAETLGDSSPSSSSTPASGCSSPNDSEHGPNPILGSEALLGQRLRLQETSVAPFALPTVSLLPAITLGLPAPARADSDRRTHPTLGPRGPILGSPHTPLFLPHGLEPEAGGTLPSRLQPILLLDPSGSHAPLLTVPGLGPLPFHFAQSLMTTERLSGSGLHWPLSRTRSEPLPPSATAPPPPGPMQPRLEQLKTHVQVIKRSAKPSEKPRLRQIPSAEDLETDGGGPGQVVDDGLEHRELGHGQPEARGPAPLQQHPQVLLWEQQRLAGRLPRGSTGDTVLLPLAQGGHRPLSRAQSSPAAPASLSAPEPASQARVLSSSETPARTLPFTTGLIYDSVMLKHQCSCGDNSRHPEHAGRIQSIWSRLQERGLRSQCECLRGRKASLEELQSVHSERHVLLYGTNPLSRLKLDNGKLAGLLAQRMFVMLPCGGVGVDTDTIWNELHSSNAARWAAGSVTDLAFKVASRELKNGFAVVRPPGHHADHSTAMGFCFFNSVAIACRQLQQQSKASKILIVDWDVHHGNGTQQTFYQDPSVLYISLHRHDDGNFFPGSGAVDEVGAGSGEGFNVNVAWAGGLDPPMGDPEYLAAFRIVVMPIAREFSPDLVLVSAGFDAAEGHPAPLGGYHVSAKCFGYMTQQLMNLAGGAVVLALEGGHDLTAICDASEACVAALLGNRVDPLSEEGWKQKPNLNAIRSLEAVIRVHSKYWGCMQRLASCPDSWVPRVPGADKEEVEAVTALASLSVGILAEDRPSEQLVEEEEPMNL

[7] = target: T4, Protein deacetylase HDAC6 (Homo sapiens) (UniProt Q9UBN7); test: (§3) Binding affinity to HDAC6 in aggresomes of human A549 cells assessed as formation of aggresome-like structures at 2 uM added after 24 hrs pre-treatment with MG132 followed by compound addition measured after 2 hrs by fluorescence staining-based confocal microscopic analysis; how it was run: as §1
T4 sequence (whole entry): T1 sequence (Q9UBN7 whole entry)

[8] = target: T5, Histone deacetylase 8 (Homo sapiens, UniProt Q9BY41); test: Inhibition of HDAC8 (unknown origin) using Boc-Lys(acetyl)-AMC as substrate after 30 mins by fluorescence assay; how it was run: as §2
T5 sequence (Q9BY41 whole entry): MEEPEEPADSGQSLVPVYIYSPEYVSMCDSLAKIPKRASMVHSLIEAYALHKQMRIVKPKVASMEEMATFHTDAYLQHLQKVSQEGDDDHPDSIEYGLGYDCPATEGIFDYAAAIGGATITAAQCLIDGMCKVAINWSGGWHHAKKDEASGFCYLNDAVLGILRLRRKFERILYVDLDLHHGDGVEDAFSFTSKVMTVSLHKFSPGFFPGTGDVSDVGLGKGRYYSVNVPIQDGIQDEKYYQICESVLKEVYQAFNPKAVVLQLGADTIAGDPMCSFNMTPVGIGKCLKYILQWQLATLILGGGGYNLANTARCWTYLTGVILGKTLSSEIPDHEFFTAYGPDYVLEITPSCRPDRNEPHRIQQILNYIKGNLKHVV

[9] = target: Histone deacetylase 5 (Homo sapiens, UniProt Q9UQL6); test: Inhibition of HDAC5 (unknown origin) using Boc-Lys(acetyl)-AMC as substrate after 30 mins by fluorescence assay; how it was run: as §2
[10] = Drug uptake in cytoplasm of human A549 cells assessed as diffused staining in cytoplasm at 2 uM added after 24 hrs pre-treatment with DMSO followed by compound addition measured after 2 hrs by fluorescence staining-based confocal microscopic analysis; format: ADME, subcellular; conditions: a549, 24 h; how it was run: as §1
[11] = target: T4, Protein deacetylase HDAC6 (Homo sapiens); test: as §3, with “induction of co-localization” for “formation”, “structures with polyubiquitin” for “structures”; how it was run: as §1
[12] = target: T4, Protein deacetylase HDAC6 (Homo sapiens); test: Binding affinity to HDAC6 in aggresomes of human A549 cells assessed as relocation of compound to single bright juxtanuclear structure at 2 uM added after 24 hrs pre-treatment with MG132 followed by compound addition measured after 2 hrs by fluorescence staining-based confocal microscopic analysis; how it was run: as §1
[13] = target: Histone deacetylase 1 (Homo sapiens, UniProt Q13547); test: Inhibition of human recombinant full-length HDAC1 (1 to 482 residues) expressed in baculovirus using Boc-Lys(acetyl)-AMC as substrate after 30 mins by fluorescence assay
[14] = target: T6, Histone deacetylase 11 (Homo sapiens, UniProt Q96DB2); test: Inhibition of HDAC11 (unknown origin) using Boc-Lys(acetyl)-AMC as substrate after 30 mins by fluorescence assay; how it was run: as §2
T6 sequence (Q96DB2 whole entry): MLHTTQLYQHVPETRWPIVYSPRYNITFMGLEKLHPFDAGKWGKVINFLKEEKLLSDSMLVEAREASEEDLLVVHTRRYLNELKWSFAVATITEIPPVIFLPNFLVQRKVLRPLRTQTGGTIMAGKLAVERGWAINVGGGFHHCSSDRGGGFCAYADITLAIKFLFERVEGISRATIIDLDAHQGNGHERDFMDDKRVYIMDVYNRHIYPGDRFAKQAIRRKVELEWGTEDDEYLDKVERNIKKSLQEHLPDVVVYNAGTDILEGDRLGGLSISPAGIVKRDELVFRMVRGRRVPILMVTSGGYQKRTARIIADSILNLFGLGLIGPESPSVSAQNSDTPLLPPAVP

[15] = target: Histone deacetylase 1/2/3 (Homo sapiens) (UniProt Q13547+O15379+Q92769); conditions: A549, at 500 nM
[16] = target: Histone deacetylase 3 (Homo sapiens, UniProt O15379); test: Inhibition of human recombinant full-length C-terminal GST-tagged HDAC3 expressed in baculovirus infected Sf9 cells using Boc-Lys(acetyl)-AMC as substrate after 30 mins by fluorescence assay
[17] = target: Histone deacetylase 2 (Homo sapiens, UniProt Q92769); test: Inhibition of human recombinant full-length C-terminal GST-tagged HDAC2 expressed in baculovirus infected Sf9 cells using Boc-Lys(acetyl)-AMC as substrate after 30 mins by fluorescence assay; format: cell-based
Sequence of Histone deacetylase 2 (Q92769 whole entry): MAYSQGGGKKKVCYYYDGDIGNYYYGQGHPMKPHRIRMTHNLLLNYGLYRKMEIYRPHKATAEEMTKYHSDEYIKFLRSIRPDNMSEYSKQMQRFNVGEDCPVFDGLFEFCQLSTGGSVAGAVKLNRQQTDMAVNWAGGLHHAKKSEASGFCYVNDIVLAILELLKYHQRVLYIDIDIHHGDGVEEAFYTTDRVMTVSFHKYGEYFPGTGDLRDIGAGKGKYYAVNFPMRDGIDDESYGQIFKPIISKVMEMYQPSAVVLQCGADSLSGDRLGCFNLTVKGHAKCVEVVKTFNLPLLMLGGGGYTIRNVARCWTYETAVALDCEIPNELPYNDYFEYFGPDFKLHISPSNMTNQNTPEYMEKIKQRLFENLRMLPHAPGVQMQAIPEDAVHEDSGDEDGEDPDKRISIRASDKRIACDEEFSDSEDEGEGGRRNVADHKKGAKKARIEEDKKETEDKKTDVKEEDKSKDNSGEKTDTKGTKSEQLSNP

Sequence of Histone deacetylase 3 (O15379 whole entry): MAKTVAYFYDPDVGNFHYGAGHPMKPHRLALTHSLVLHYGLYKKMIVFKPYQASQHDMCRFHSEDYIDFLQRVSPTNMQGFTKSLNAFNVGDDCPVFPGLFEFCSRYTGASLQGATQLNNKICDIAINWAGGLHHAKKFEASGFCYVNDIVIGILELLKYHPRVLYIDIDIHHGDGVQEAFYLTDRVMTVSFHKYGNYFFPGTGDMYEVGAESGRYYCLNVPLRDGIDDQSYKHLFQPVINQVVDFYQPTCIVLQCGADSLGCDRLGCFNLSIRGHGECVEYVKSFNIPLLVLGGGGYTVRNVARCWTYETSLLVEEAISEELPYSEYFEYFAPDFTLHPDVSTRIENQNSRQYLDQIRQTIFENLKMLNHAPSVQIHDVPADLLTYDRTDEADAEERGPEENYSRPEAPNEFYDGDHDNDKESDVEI
Sequence of Histone deacetylase 1 (Q13547 whole entry, the tested form may be a part): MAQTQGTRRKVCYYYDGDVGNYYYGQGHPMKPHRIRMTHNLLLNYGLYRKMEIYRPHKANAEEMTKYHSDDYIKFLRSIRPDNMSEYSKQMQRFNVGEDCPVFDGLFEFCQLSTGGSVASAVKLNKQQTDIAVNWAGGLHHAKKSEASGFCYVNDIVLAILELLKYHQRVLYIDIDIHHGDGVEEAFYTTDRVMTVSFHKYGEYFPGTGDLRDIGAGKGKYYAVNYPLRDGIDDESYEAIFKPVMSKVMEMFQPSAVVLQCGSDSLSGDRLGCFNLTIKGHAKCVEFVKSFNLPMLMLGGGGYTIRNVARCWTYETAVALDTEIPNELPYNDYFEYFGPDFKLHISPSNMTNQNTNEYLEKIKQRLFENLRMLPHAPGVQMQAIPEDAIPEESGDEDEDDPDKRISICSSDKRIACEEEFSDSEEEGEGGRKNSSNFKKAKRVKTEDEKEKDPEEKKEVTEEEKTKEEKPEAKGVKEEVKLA
Sequence of Histone deacetylase 4 (P56524 whole entry, canonical isoform): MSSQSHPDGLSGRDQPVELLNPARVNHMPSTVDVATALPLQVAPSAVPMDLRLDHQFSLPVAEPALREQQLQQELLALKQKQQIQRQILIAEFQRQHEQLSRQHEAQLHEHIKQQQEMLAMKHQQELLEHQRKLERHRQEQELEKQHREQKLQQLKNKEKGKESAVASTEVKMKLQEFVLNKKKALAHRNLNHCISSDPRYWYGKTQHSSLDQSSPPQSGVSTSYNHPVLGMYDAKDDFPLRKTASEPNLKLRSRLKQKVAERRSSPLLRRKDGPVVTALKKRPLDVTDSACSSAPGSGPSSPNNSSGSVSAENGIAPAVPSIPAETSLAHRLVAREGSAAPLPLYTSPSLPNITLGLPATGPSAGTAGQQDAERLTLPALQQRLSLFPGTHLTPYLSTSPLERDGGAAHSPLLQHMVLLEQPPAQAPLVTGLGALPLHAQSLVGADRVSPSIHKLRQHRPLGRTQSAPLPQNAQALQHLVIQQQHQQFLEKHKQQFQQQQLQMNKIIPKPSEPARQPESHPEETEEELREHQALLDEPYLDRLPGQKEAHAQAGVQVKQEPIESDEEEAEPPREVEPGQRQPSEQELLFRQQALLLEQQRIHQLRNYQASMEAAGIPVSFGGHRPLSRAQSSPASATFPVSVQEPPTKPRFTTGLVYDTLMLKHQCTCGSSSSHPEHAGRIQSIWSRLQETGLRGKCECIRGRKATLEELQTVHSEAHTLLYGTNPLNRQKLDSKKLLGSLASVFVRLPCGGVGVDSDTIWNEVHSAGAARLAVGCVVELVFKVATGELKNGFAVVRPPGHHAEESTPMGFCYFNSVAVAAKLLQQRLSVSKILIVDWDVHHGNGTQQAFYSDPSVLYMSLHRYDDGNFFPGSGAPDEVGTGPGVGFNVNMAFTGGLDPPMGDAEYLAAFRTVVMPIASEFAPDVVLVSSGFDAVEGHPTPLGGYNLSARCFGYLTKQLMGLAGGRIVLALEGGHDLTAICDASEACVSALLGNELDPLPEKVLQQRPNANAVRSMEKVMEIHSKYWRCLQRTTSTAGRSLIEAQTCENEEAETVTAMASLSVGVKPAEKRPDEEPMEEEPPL
Sequence of Histone deacetylase 9 (Q9UKV0 whole entry): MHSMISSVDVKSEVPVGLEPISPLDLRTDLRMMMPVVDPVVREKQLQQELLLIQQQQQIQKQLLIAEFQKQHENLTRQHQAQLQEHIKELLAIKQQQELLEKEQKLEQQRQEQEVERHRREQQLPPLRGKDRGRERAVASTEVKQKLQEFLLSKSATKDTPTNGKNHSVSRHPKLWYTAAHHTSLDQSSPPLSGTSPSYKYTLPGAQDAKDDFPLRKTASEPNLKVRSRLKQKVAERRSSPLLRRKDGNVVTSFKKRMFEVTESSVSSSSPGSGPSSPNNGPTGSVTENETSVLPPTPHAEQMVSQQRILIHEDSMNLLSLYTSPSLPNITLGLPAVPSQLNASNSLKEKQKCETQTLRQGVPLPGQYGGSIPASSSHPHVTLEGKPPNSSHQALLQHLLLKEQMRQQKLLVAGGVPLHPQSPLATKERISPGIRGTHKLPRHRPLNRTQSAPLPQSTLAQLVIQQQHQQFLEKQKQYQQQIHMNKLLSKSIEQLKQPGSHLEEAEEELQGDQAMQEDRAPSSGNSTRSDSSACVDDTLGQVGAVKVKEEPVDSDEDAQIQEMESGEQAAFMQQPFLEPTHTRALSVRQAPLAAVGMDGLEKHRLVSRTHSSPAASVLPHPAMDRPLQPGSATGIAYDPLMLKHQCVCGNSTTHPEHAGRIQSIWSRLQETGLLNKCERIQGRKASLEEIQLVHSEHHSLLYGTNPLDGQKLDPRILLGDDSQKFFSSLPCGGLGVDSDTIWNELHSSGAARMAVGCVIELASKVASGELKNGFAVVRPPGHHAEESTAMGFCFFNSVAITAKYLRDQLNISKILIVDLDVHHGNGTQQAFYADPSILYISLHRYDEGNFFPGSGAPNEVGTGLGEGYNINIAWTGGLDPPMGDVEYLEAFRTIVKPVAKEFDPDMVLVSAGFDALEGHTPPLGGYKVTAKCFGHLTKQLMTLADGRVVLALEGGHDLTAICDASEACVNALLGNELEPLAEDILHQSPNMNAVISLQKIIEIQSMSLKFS
Sequence of Histone deacetylase 5 (Q9UQL6 whole entry, the tested form may be a part): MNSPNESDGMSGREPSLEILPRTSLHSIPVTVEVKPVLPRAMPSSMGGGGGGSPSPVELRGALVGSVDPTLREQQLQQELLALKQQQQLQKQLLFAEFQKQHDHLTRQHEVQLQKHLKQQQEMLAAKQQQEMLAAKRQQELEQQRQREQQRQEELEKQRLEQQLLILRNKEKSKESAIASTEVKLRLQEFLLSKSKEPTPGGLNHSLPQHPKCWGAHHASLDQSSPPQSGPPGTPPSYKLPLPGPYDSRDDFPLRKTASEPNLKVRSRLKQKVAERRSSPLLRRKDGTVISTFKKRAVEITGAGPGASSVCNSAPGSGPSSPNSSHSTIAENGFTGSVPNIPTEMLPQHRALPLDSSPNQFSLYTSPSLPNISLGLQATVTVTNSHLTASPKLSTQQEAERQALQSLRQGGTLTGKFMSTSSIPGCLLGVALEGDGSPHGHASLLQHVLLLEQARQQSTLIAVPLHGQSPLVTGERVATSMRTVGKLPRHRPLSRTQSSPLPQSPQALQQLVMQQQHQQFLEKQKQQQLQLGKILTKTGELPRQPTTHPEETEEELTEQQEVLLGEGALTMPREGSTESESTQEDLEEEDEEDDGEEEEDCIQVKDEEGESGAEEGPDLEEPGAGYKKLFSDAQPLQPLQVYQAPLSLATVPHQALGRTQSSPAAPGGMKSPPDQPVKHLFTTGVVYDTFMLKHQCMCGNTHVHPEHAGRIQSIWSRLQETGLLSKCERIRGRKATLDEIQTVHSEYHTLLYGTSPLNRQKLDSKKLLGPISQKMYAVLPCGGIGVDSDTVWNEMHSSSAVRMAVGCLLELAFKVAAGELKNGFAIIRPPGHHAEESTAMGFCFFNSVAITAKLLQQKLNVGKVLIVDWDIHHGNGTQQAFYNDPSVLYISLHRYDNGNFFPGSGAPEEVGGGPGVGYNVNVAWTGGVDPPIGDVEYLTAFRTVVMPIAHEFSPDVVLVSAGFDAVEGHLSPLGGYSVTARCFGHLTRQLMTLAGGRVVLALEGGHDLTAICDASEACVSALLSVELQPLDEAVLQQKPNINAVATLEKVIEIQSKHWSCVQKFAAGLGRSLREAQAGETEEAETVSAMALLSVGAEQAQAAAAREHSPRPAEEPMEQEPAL

| IC50 [1] | Drug uptake [2] | IC50 [3] | IC50 [4] | IC50 [5] | IC50 [6] | Activity [7] | IC50 [8] | IC50 [9] | Drug uptake [10] | Activity [11] | Activity [12] | IC50 [13] | IC50 [14] | inhibition [15] | IC50 [16] | IC50 [17] | Structure (SMILES) |
| --- | --- | --- | --- | --- | --- | --- | --- | --- | --- | --- | --- | --- | --- | --- | --- | --- | --- |
| 139 nM | Active | > 100000 nM | 1870 nM | > 30000 nM | > 100000 nM | Active | 3050 nM | > 100000 nM | Active | Active | Active | > 20000 nM | > 10000 nM | inactive | > 30000 nM | > 100000 nM | O=C(NO)c1ccc(CCN2C(=O)c3cccc4c(N5CCOCC5)ccc(c34)C2=O)cc1 |
| 0.65 nM | – | – | – | – | – | inactive | – | – | – | – | – | 5.25 nM | – | – | 2.65 nM | 25.6 nM | O=C(CCCCCN1C(=O)c2cccc3c(N4CCOCC4)ccc(c23)C1=O)NO |
| 2.7 nM | – | – | – | – | – | inactive | – | – | – | – | – | 36.2 nM | – | Active | 11.1 nM | 98.8 nM | O=C(NO)c1ccc(CN2C(=O)c3cccc4c(N5CCOCC5)ccc(c34)C2=O)cc1 |
